The test system of one series is Hepatocyte. The experiment in a line: Cytotoxicity against C57BLKS rat Primary hepatocytes assessed as cell viability by measuring cellular protein level at 10 to 300 uM by bicinchoninic acid method. Type of series: cell-based. An outline of the steps:
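Primary hepatocytes isolated from rat, cultured overnight in DMEM with 10% FBS, then exposed to compounds. Cellular protein per group measured by bicinchoninic acid (BCA) method as a viability control. The same protein values serve to normalize glucose, TG and TC contents. Pathological stimulation where applicable: 1 µM dexamethasone plus 200 µM cAMP, or 25 mM glucose plus 500 nM insulin for 24 h. Means ± SEM, four independent experiments.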

The target of series [1] is T1, Fructose-1,6-bisphosphatase 1 (Homo sapiens, UniProt P09467).
T1 sequence (P09467 whole entry): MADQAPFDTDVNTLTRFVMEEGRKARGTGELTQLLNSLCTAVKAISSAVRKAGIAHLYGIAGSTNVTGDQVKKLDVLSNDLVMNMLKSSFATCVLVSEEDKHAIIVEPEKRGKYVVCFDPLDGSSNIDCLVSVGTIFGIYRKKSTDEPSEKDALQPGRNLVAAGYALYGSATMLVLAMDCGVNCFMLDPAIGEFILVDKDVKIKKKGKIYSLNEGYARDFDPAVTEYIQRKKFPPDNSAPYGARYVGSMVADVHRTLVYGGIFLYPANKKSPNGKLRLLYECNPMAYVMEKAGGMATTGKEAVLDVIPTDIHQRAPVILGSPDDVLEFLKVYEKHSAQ
As to the kind of experiment: Binding affinity to human FBPase expressed in Escherichia coli BL21 (DE3) assessed as dissociation constant at 100 uM by UV-visible spectroscopy.

As a reminder, the Kd is the equilibrium constant for the complex coming apart.

For the molecule `CCOC(=O)C(C)(C)Oc1ccc(F)c(/C=C/[N+](=O)[O-])c1`, the Activity result with Hepatocyte is on record as “Non-Toxic”.

On to `N#Cc1ccc(/C=C/[N+](=O)[O-])cc1`, for which the Kd in series [1] is 54 µM.

Values taken from ChEMBL document CHEMBL4311987, “Discovery of novel allosteric site and covalent inhibitors of FBPase with potent hypoglycemic effects” (Eur J Med Chem, 2019).
